Measured values published in ChEMBL document CHEMBL1124278, “Heterocyclic quinones with potential antitumor activity. 2. Synthesis and antitumor activity of some benzimidazole-4,7-dione derivatives” (1988).

Tests used:
[1] = test system: P338; assay: Antitumor activity against P338 leukemia cells measured as T/C(average survival time of treated mice/control mice*100)at 12.5 mg/kg, ip optimal dose on days 1-5 in mice; format: functional; conditions: Mus musculus, route intraperitoneal
Procedure, shortened: (§1)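 Five CD2F1 mice per group received 10⁶ P388 lymphocytic leukemia cells ip on day 0. Drug was given ip daily on days 1–5, following NCI protocols. %T/C is mean survival time of treated over control mice × 100, taken at the optimal dose; the toxic dose level was also recorded.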

[2] = test system: P338; assay: Antitumor activity against P338 leukemia cells measured as toxic level at 12.5 mg/kg, ip optimal dose on days 1-5 in mice; format: functional, Mus musculus; conditions: route intraperitoneal
Procedure, shortened: (§2)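 Groups of five mice were inoculated ip with 10⁶ P388 (P338) lymphocytic leukemia cells on day 0. Drug was injected ip daily on days 1–5, following NCI protocols. Optimal dose, maximum % T/C and toxic level are in mg/kg. % T/C = (average survival time of treated mice / control mice) × 100.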

[3] = test system: P338; assay: Antitumor activity against P338 leukemia cells measured as toxic level at 1.56 mg/kg, ip optimal dose on days 1-5 in mice; format: functional, Mus musculus; conditions: route intraperitoneal; procedure, shortened: as §2
[4] = test system: P338; assay: Antitumor activity against P338 leukemia cells measured as T/C(average survival time of treated mice/control mice*100)at 1.56 mg/kg, ip optimal dose on days 1-5 in mice; format: functional; conditions: Mus musculus, route intraperitoneal; procedure, shortened: as §1
[5] = test system: P338; assay: Antitumor activity against P338 leukemia cells measured as T/C(average survival time of treated mice/control mice*100)at 25 mg/kg, ip optimal dose on day 1 in mice; format: functional; conditions: Mus musculus, 24 h, route intraperitoneal
Procedure, shortened: (§3)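 Groups of five CD2F1 mice were inoculated ip with 10⁶ P388 lymphocytic leukemia cells on day 0. Drug was given as a single ip injection on day 1, following NCI protocols. %T/C = (average survival time of treated mice / control mice) × 100, taken at the optimal dose; the toxic dose level was also recorded.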

[6] = test system: P338; assay: Antitumor activity against P338 leukemia cells measured as toxic level at 3.12 mg/kg, ip optimal dose on days 1-5 in mice; format: functional, Mus musculus; conditions: route intraperitoneal; procedure, shortened: as §2
[7] = test system: P338; assay: Antitumor activity against P338 leukemia cells measured as toxic level at 25 mg/kg, ip optimal dose on day 1 in mice; format: functional, Mus musculus; conditions: route intraperitoneal
Procedure, shortened: as §2, with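 “The drug” for “Drug”, “given as a single” for “injected”, “injection” for “daily”, “day 1,” for “days 1–5,”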

[8] = test system: P338; assay: Antitumor activity against P338 leukemia cells measured as T/C(average survival time of treated mice/control mice*100)at 3.12 mg/kg, ip optimal dose on days 1-5 in mice; format: functional; conditions: Mus musculus, route intraperitoneal; procedure, shortened: as §1
[9] = test system: P338; assay: Antitumor activity against P338 leukemia cells measured as toxic level at 6.25 mg/kg, ip optimal dose on days 1-5 in mice; format: functional, Mus musculus; conditions: route intraperitoneal; procedure, shortened: as §2
[10] = test system: P338; assay: Antitumor activity against P338 leukemia cells measured as T/C(average survival time of treated mice/control mice*100)at 6.25 mg/kg, ip optimal dose on days 1-5 in mice; format: functional; conditions: Mus musculus, route intraperitoneal; procedure, shortened: as §1
[11] = test system: P338; assay: Antitumor activity against P338 leukemia cells measured as toxic level at 6.25 mg/kg, ip optimal dose on day 1 in mice; format: functional, Mus musculus; conditions: route intraperitoneal
Procedure, shortened: as §2, with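 “The drug” for “Drug”, “given as a single” for “injected”, “injection” for “daily”, “day 1,” for “days 1–5,”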

[12] = test system: P338; assay: Antitumor activity against P338 leukemia cells measured as T/C(average survival time of treated mice/control mice*100)at 6.25 mg/kg, ip optimal dose on day 1 in mice; format: functional; conditions: Mus musculus, 24 h, route intraperitoneal; procedure, shortened: as §3
[13] = test system: P338; assay: Antitumor activity against P338 leukemia cells measured as toxic level at 25 mg/kg, ip optimal dose on days 1-5 in mice; format: functional, Mus musculus; conditions: route intraperitoneal; procedure, shortened: as §2
[14] = test system: P338; assay: Antitumor activity against P338 leukemia cells measured as T/C(average survival time of treated mice/control mice*100)at 25 mg/kg, ip optimal dose on days 1-5 in mice; format: functional; conditions: Mus musculus, route intraperitoneal; procedure, shortened: as §1
[15] = test system: P338; assay: Antitumor activity against P338 leukemia cells measured as toxic level at 3.12 mg/kg, ip optimal dose on day 1 in mice; format: functional, Mus musculus; conditions: route intraperitoneal
Procedure, shortened: as §2, with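 “The drug” for “Drug”, “given as a single” for “injected”, “injection” for “daily”, “day 1,” for “days 1–5,”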

[16] = test system: P338; assay: Antitumor activity against P338 leukemia cells measured as T/C at 3.12 mg/kg, ip optimal dose on day 1 in mice; format: functional; conditions: Mus musculus, 24 h, route intraperitoneal; procedure, shortened: as §3
[17] = test system: P338; assay: Antitumor activity against P338 leukemia cells measured as T/C(average survival time of treated mice/control mice*100)at 0.4 mg/kg, ip optimal dose on days 1-5 in mice; format: functional; conditions: Mus musculus, route intraperitoneal; procedure, shortened: as §1
[18] = test system: P338; assay: Antitumor activity against P338 leukemia cells measured as T/C(average survival time of treated mice/control mice*100)at 0.4 mg/kg, ip optimal dose on day 1 in mice; format: functional; conditions: Mus musculus, 24 h, route intraperitoneal; procedure, shortened: as §3
[19] = test system: P338; assay: Antitumor activity against P338 leukemia cells measured as toxic level at 0.4 mg/kg, ip optimal dose on day 1 in mice; format: functional, Mus musculus; conditions: route intraperitoneal
Procedure, shortened: as §2, with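 “The drug” for “Drug”, “given as a single” for “injected”, “injection” for “daily”, “day 1,” for “days 1–5,”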

[20] = test system: P338; assay: Antitumor activity against P338 leukemia cells measured as toxic level at 0.4 mg/kg, ip optimal dose on days 1-5 in mice; format: functional, Mus musculus; conditions: route intraperitoneal; procedure, shortened: as §2

Compound: CC1=C(C)C(=O)c2[nH]c(C)nc2C1=O
- survival at 12.5 mg/kg [1]: 110%
- Toxic level [2]: 100 mg/kg

Compound: O=C1C(Br)=C(Br)C(=O)c2[nH]cnc21
- Toxic level [3]: 12.5 mg/kg
- survival at 1.56 mg/kg [4]: 130%

Compound: O=C1C=C(NCc2ccccc2)C(=O)c2[nH]cnc21
- survival at 25 mg/kg [5]: 90%
- Toxic level [6]: 150 mg/kg
- Toxic level [7]: 100 mg/kg
- survival at 3.12 mg/kg [8]: 105%

Compound: O=C1C(Br)=C(N2CC2)C(=O)c2[nH]cnc21
- Toxic level [9]: 12.5 mg/kg
- survival at 6.25 mg/kg [10]: 156%

Compound: CC1CN1C1=C(Br)C(=O)c2[nH]cnc2C1=O (stereo not given)
- Toxic level [9]: 12.5 mg/kg
- survival at 6.25 mg/kg [10]: 136%

Compound: CCn1cnc2c1C(=O)C(C)=C(C)C2=O
- survival at 25 mg/kg [5]: 100%
- Toxic level [7]: 100 mg/kg

Compound: O=C1C(Cl)=CC(=O)c2[nH]cnc21
- Toxic level [11]: 12.5 mg/kg
- survival at 6.25 mg/kg [12]: 117%

Compound: O=C(Nc1ccccc1)OCc1nc2c([nH]1)C(=O)C=CC2=O
- Toxic level [9]: 25 mg/kg
- survival at 6.25 mg/kg [10]: 146%

Compound: O=C1C=CC(=O)c2[nH]cnc21
- Toxic level [11]: 12.5 mg/kg
- Toxic level [9]: 25 mg/kg
- survival at 6.25 mg/kg [12]: 105%
- survival at 6.25 mg/kg [10]: 110%

Compound: CC1=C(C)C(=O)c2[nH]cnc2C1=O
- Toxic level [13]: 200 mg/kg
- survival at 25 mg/kg [14]: 130%

Compound: Cc1nc2c([nH]1)C(=O)C=CC2=O
- Toxic level [6]: 6.25 mg/kg
- survival at 3.12 mg/kg [8]: 100%

Compound: O=C1C(CCl)=CC(=O)c2[nH]cnc21
- Toxic level [6]: 12.5 mg/kg
- survival at 3.12 mg/kg [8]: 95%

Compound: O=C1C=CC(=O)c2[nH]c(CO)nc21
- Toxic level [9]: 12.5 mg/kg
- survival at 6.25 mg/kg [10]: 110%
- Toxic level [15]: 12.5 mg/kg
- survival at 3.12 mg/kg [16]: 105%

Compound: Cn1cnc2c1C(=O)C=CC2=O
- survival at 0.4 mg/kg [17]: 95%
- survival at 0.4 mg/kg [18]: 76%
- Toxic level [19]: 3.12 mg/kg
- Toxic level [20]: 6.25 mg/kg

Compound: CC1=C(C)C(=O)c2c(ncn2C)C1=O
- survival at 25 mg/kg [5]: 95%
- Toxic level [7]: 100 mg/kg

Compound: NC1=C(Br)C(=O)c2[nH]cnc2C1=O
- Toxic level [9]: 25 mg/kg
- survival at 6.25 mg/kg [10]: 154%
